Measured values: ChEMBL document CHEMBL4145647, “Aniline-Tetramic Acids from the Deep-Sea-Derived Fungus Cladosporium sphaerospermum L3P3 Cultured with the HDAC Inhibitor SAHA” (J Nat Prod, 2018)
Counter-ions that a name gives are not always drawn.

The compounds below were run on K562 (assay: Cytotoxicity against human K562 cells after 72 hrs by MTT assay). Conditions: K562, 72 h.
Format: functional, cell-based
Method in brief: (§1)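 Cells were checked for viability by Trypan blue counting, then plated at 8000 cells/well and exposed to test solution for 72 h. MTT reagents were then added, followed by a further 10 h incubation. Absorbance was read at 570 nm and IC50 reported in μM. Doxorubicin was the positive control.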

Structure (SMILES)	IC50 [µM]
CC(C)=C1NC(=O)C(=C2C=CC[C@H](C)O2)C1=O	4.5
CO[C@H](CC(Nc1ccccc1)=C1C(=O)NC(=C(C)C)C1=O)C[C@H](C)O	4.1
CO[C@@H](CC(Nc1ccccc1)=C1C(=O)NC(=C(C)C)C1=O)C[C@H](C)O	> 30
CC(C)=C1NC(=O)C(=C(C[C@@H](C[C@H](C)O)Nc2ccccc2)Nc2ccccc2)C1=O	6.8
CC(C)=C1NC(=O)C(=C(C[C@H](C[C@H](C)O)Nc2ccccc2)Nc2ccccc2)C1=O	5.9

What follows are compounds tested on HL-60 (assay: Cytotoxicity against human HL60 cells after 72 hrs by MTT assay). Conditions: HL-60, 72 h.
Format: functional, cell-based
Method in brief: as §1

Structure (SMILES)	IC50 [µM]
CC(C)=C1NC(=O)C(=C2C=CC[C@H](C)O2)C1=O	6.6
CO[C@H](CC(Nc1ccccc1)=C1C(=O)NC(=C(C)C)C1=O)C[C@H](C)O	2.8
CO[C@@H](CC(Nc1ccccc1)=C1C(=O)NC(=C(C)C)C1=O)C[C@H](C)O	> 30
CC(C)=C1NC(=O)C(=C(C[C@@H](C[C@H](C)O)Nc2ccccc2)Nc2ccccc2)C1=O	7.8
CC(C)=C1NC(=O)C(=C(C[C@H](C[C@H](C)O)Nc2ccccc2)Nc2ccccc2)C1=O	7.5

These compounds were tested on PC-3 (assay: Cytotoxicity against human PC3 cells after 72 hrs by SRB assay). Conditions: PC-3, 72 h.

Structure (SMILES)	IC50 [µM]
CC(C)=C1NC(=O)C(=C2C=CC[C@H](C)O2)C1=O	11
CO[C@H](CC(Nc1ccccc1)=C1C(=O)NC(=C(C)C)C1=O)C[C@H](C)O	13
CO[C@@H](CC(Nc1ccccc1)=C1C(=O)NC(=C(C)C)C1=O)C[C@H](C)O	> 30
CC(C)=C1NC(=O)C(=C(C[C@@H](C[C@H](C)O)Nc2ccccc2)Nc2ccccc2)C1=O	> 30
CC(C)=C1NC(=O)C(=C(C[C@H](C[C@H](C)O)Nc2ccccc2)Nc2ccccc2)C1=O	18
COc1cccc2c1C(=O)c1c(O)c3c(c(O)c1C2=O)C[C@@](O)(C(=O)CO)C[C@@H]3O[C@H]1C[C@H](N)[C@H](O)[C@H](C)O1 [DOXORUBICIN HYDROCHLORIDE]	1

The compounds below were run on HCT-116 (assay: Cytotoxicity against human HCT116 cells after 72 hrs by SRB assay). Conditions: HCT-116, 72 h.

Structure (SMILES)	IC50 [µM]
CC(C)=C1NC(=O)C(=C2C=CC[C@H](C)O2)C1=O	12
CO[C@H](CC(Nc1ccccc1)=C1C(=O)NC(=C(C)C)C1=O)C[C@H](C)O	11
CO[C@@H](CC(Nc1ccccc1)=C1C(=O)NC(=C(C)C)C1=O)C[C@H](C)O	> 30
CC(C)=C1NC(=O)C(=C(C[C@@H](C[C@H](C)O)Nc2ccccc2)Nc2ccccc2)C1=O	> 30
CC(C)=C1NC(=O)C(=C(C[C@H](C[C@H](C)O)Nc2ccccc2)Nc2ccccc2)C1=O	14

These compounds were tested on MGC-803 (assay: Cytotoxicity against human MGC803 cells after 72 hrs by SRB assay). Conditions: MGC-803, 72 h.

Structure (SMILES)	IC50 [µM]
CC(C)=C1NC(=O)C(=C2C=CC[C@H](C)O2)C1=O	22
CO[C@H](CC(Nc1ccccc1)=C1C(=O)NC(=C(C)C)C1=O)C[C@H](C)O	19
CO[C@@H](CC(Nc1ccccc1)=C1C(=O)NC(=C(C)C)C1=O)C[C@H](C)O	> 30
CC(C)=C1NC(=O)C(=C(C[C@@H](C[C@H](C)O)Nc2ccccc2)Nc2ccccc2)C1=O	> 30
CC(C)=C1NC(=O)C(=C(C[C@H](C[C@H](C)O)Nc2ccccc2)Nc2ccccc2)C1=O	> 30

The compounds below were run on SH-SY5Y (assay: Cytotoxicity against human SH-SY5Y cells after 72 hrs by SRB assay). Conditions: not given.

Structure (SMILES)	IC50 [µM]
CC(C)=C1NC(=O)C(=C2C=CC[C@H](C)O2)C1=O	15
CO[C@H](CC(Nc1ccccc1)=C1C(=O)NC(=C(C)C)C1=O)C[C@H](C)O	12
CO[C@@H](CC(Nc1ccccc1)=C1C(=O)NC(=C(C)C)C1=O)C[C@H](C)O	> 30
CC(C)=C1NC(=O)C(=C(C[C@@H](C[C@H](C)O)Nc2ccccc2)Nc2ccccc2)C1=O	> 30
CC(C)=C1NC(=O)C(=C(C[C@H](C[C@H](C)O)Nc2ccccc2)Nc2ccccc2)C1=O	> 30
